We go through six compounds from ChEMBL document CHEMBL3112427, “Insights into the mechanism of streptonigrin-induced protein arginine deiminase inactivation” (Bioorg Med Chem, 2014).

Calls of active or inactive are those of the source. No cut-off for these calls is given here. Bounds are passed on as bounds.

Series [1] concerns the target T1, Protein-arginine deiminase type-3 (Homo sapiens, UniProt Q9ULW8).
T1 sequence (Q9ULW8 whole entry): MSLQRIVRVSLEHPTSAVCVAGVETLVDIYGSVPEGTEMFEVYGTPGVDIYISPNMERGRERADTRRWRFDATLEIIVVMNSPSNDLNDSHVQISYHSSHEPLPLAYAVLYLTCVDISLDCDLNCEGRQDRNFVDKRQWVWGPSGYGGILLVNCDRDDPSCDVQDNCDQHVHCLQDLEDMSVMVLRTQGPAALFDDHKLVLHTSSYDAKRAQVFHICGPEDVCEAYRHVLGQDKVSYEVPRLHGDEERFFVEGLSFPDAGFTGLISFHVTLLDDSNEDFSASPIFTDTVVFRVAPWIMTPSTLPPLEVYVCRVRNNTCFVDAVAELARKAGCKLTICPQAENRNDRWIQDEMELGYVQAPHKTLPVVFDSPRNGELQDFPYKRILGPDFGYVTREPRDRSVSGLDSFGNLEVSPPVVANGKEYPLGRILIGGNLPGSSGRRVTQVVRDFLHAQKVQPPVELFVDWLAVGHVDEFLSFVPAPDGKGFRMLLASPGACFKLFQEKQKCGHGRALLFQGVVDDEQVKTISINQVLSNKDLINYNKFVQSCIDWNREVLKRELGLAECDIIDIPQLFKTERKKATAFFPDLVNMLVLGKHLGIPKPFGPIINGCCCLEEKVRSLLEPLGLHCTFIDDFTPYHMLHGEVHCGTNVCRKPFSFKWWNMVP
In words: Inhibition of recombinant wild-type PAD3 (unknown origin) using N-alpha-Benzoyl-L-arginine amide as substrate preincubated for 15 mins followed by substrate addition measured after 15 mins by COLDER assay.

The subject of series [2] is U2OS. In words: Cytotoxicity against human U2OS cells assessed as cell viability at 10 uM after 3 days by XTT-PMS assay relative to control. The series is classed as functional. The following applies: for viability at 10 µM: 72 h, read-out: Activity. In outline: (§1)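 U2OS or NIH 3T3 cells (2.5 × 10^4 cells/mL) plated in 48-well format (n=4) and dosed with 10 µM compound for 3 days. XTT-PMS activated reagent then added for 4 h of colour development; formazan absorbance read at 475 nm.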

The target in series [3] is T2, Protein-arginine deiminase type-1 (Homo sapiens, UniProt Q9ULC6).
T2 sequence (Q9ULC6 whole entry): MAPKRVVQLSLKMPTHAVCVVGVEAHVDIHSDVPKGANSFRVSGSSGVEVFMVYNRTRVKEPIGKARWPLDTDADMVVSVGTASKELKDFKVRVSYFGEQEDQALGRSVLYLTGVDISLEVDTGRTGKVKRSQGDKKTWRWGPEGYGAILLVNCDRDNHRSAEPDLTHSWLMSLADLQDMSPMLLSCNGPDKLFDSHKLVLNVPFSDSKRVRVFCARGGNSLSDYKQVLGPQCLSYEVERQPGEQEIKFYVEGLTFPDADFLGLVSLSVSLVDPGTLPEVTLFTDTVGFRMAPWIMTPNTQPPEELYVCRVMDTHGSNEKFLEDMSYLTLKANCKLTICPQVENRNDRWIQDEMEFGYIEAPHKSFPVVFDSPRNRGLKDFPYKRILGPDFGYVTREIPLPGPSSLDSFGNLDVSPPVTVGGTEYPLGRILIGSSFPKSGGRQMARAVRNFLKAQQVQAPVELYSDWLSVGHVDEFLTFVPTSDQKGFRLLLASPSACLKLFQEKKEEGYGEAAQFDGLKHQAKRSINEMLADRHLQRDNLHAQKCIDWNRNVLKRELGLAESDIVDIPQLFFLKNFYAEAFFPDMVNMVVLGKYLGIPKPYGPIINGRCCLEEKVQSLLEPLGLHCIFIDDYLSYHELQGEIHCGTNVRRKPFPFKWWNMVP
In words: Inhibition of recombinant wild-type PAD1 (unknown origin) using N-alpha-Benzoyl-L-arginine amide as substrate preincubated for 15 mins followed by substrate addition measured after 15 mins by COLDER assay.

Series [4] concerns NIH3T3. In words: Cytotoxicity against mouse NIH/3T3 cells assessed as cell viability at 10 uM after 3 days by XTT-PMS assay relative to control. The series is classed as cell-based. Particulars: nih3t3, 72 h. In outline: as §1
The target of series [5] is T3, Protein-arginine deiminase type-2 (Homo sapiens, UniProt Q9Y2J8). In words: Inhibition of recombinant wild-type PAD2 (unknown origin) using N-alpha-Benzoyl-L-arginine ethyl ester as substrate preincubated for 15 mins followed by substrate addition measured after 15 mins by COLDER assay.
Series [6] concerns the target T4, Protein-arginine deiminase type-4 (Homo sapiens, UniProt Q9UM07). In words: Inhibition of recombinant wild-type PAD4 (unknown origin) using N-alpha-Benzoyl-L-arginine ethyl ester as substrate preincubated for 15 mins followed by substrate addition measured after 15 mins by COLDER assay.
The target in series [7] is T4, Protein-arginine deiminase type-4. In words: Binding affinity to recombinant wild-type PAD4 (unknown origin) assessed as mass shift of enzyme at 1:10 enzyme to compound ratio preincubated for 1 hr followed by overnight dialysis in double distilled water by MALDI mass spectrometric analysis in presence of superoxide dismutase.
In series [8] the test system is Protein-arginine deiminase type-4 (Homo sapiens), Q9UM07 [C645A]. In words: Binding affinity to PAD4 C645A mutant (unknown origin) assessed as mass shift of enzyme at 1:10 enzyme to compound ratio preincubated for 1 hr followed by overnight dialysis in double distilled water by MALDI mass spectrometric analysis.
Series [9] has as its target T4, Protein-arginine deiminase type-4. In words: Binding affinity to recombinant wild-type PAD4 (unknown origin) assessed as mass shift of enzyme at 1:10 enzyme to compound ratio preincubated for 1 hr followed by overnight dialysis in double distilled water by MALDI mass spectrometric analysis.
The target in series [10] is T3, Protein-arginine deiminase type-2. The following applies: at 0.1 to 2.5 µM.
Series [11] shares this target.
Series [12] addresses T4, Protein-arginine deiminase type-4. The following applies: 0.5 uM.
The test system of series [13] is Protein-arginine deiminase type-4 (Homo sapiens), Q9UM07 [C645A]. In words: Binding affinity to PAD4 C645A mutant (unknown origin) assessed as mass shift of enzyme at 1:10 enzyme to compound ratio preincubated for 1 hr followed by overnight dialysis in double distilled water by MALDI mass spectrometric analysis in presence of superoxide dismutase.
In series [14] the target is T4, Protein-arginine deiminase type-4. In words: Binding affinity to recombinant wild-type PAD4 (unknown origin) assessed as mass shift of enzyme at 1:10 enzyme to compound ratio preincubated for 1 hr followed by overnight dialysis in double distilled water by MALDI mass spectrometric analysis in presence of catalase.
Series [15] deals with U2OS. In words: Cytotoxicity against human U2OS cells after 3 days by XTT-PMS assay. Particulars: 72 h. A general note: Tetrazolium dyes change colour on reduction, which living cells bring about.
The target in series [16] is T4, Protein-arginine deiminase type-4. In words: Competitive inhibition of recombinant wild-type PAD4 (unknown origin) at 1 to 50 uM by fluorescence polarization-ABPP assay in presence of RFA. Particulars: in the assay text read “gel-based competitive ABPP assay” for “fluorescence polarization-ABPP assay”. In outline: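 Wild-type PAD4 (2 µM final) labelled with RFA (10 µM final) plus 10 mM calcium in the presence of competitor (0–50 µM final). Quenched with SDS loading buffer, boiled 20 min, run on 12% SDS-PAGE; in-gel fluorescence imaged and quantified.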

Series [17] has as its system NIH3T3. In words: Cytotoxicity against mouse NIH/3T3 cells after 3 days by XTT-PMS assay. The following applies: NIH3T3, 72 h.
In series [18] the target is T4, Protein-arginine deiminase type-4.
Series [19] deals with Protein-arginine deiminase type-2 (Homo sapiens), Q9Y2J8 [C647A]. In words: Binding affinity to PAD2 C647A mutant (unknown origin) assessed as mass shift of enzyme at 1:10 enzyme to compound ratio preincubated for 1 hr followed by overnight dialysis in double distilled water by MALDI mass spectrometric analysis.
For series [20], the system named is Protein-arginine deiminase type-4 (Homo sapiens), Q9UM07 [C645A]. In words: Binding affinity to PAD4 C645A mutant (unknown origin) assessed as mass shift of enzyme at 1:10 enzyme to compound ratio preincubated for 1 hr followed by overnight dialysis in double distilled water by MALDI mass spectrometric analysis in presence of catalase.
Series [21] concerns the target T3, Protein-arginine deiminase type-2. In words: Binding affinity to recombinant wild-type PAD2 (unknown origin) assessed as mass shift of enzyme at 1:10 enzyme to compound ratio preincubated for 1 hr followed by overnight dialysis in double distilled water by MALDI mass spectrometric analysis.
The target of series [22] is T4, Protein-arginine deiminase type-4. In words: Inhibition of recombinant wild-type PAD4 (unknown origin) using N-alpha-Benzoyl-L-arginine ethyl ester as substrate preincubated for 10 mins followed by substrate addition measured after 15 mins by COLDER assay.
Series [23] deals with T3, Protein-arginine deiminase type-2. In words: Inhibition of recombinant wild-type PAD2 (unknown origin) using N-alpha-Benzoyl-L-arginine ethyl ester as substrate preincubated for 10 mins followed by substrate addition measured after 15 mins by COLDER assay.
For series [24], the target named is T4, Protein-arginine deiminase type-4. In words: Irreversible inhibition of recombinant wild-type PAD4 (unknown origin) using N-alpha-Benzoyl-L-arginine ethyl ester as substrate assessed as residual activity at 170-fold excess of compound after 1 hr by dialysis method. The procedure, abridged: (§2)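 Wild-type PAD2 or PAD4 (0.6 µM final) incubated 1 h with compound (170-fold excess) or no compound in Reaction Buffer, then dialysed 20 h against Long-Term Storage Buffer (Tris-HCl pH 7.6, 1 mM EDTA, 500 mM NaCl, 2 mM DTT, 10% glycerol). Residual activity measured with 10 mM BAEE, quenched in liquid N2, and expressed relative to separately dialysed untreated enzyme (100%).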

Series [25] concerns the target T5, Protein-arginine deiminase type-1 (Homo sapiens) (UniProt Q9ULC6).
T5 sequence (whole entry): T2 sequence (Q9ULC6 whole entry)
In words: Irreversible inhibition of recombinant wild-type PAD1 (unknown origin) using N-alpha-Benzoyl-L-arginine amide as substrate assessed as residual activity at 170-fold excess of compound after 1 hr by dialysis method.

In series [26] the target is T6, Protein-arginine deiminase type-3 (Homo sapiens) (UniProt Q9ULW8).
T6 sequence (whole entry): T1 sequence (Q9ULW8 whole entry)
In words: Irreversible inhibition of recombinant wild-type PAD3 (unknown origin) using N-alpha-Benzoyl-L-arginine amide as substrate assessed as residual activity at 170-fold excess of compound after 1 hr by dialysis method.

In series [27] the target is T3, Protein-arginine deiminase type-2. In words: Irreversible inhibition of recombinant wild-type PAD2 (unknown origin) using N-alpha-Benzoyl-L-arginine ethyl ester as substrate assessed as residual activity at 170-fold excess of compound after 1 hr by dialysis method. In outline:
as §2

T4 sequence (Q9UM07 whole entry): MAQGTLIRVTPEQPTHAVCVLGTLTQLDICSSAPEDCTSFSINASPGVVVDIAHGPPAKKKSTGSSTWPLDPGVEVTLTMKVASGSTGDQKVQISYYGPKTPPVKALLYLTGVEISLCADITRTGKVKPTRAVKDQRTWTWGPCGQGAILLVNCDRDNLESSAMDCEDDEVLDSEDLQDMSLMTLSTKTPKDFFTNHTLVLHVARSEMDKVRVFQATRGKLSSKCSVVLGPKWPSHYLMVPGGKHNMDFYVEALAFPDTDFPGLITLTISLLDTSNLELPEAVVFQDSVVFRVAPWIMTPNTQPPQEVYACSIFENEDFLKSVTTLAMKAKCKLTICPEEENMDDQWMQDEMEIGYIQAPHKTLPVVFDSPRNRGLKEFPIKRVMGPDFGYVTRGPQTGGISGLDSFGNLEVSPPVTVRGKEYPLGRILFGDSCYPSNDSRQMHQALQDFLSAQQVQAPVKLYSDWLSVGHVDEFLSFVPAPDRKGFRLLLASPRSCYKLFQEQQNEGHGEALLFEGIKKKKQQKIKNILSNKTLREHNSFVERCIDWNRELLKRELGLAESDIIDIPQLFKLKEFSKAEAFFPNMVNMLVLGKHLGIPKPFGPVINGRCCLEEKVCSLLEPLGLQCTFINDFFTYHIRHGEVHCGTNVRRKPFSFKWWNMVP
Chain of Protein-arginine deiminase type-2 (Homo sapiens), Q9Y2J8 [C647A] (Q9Y2J8 whole entry C647A): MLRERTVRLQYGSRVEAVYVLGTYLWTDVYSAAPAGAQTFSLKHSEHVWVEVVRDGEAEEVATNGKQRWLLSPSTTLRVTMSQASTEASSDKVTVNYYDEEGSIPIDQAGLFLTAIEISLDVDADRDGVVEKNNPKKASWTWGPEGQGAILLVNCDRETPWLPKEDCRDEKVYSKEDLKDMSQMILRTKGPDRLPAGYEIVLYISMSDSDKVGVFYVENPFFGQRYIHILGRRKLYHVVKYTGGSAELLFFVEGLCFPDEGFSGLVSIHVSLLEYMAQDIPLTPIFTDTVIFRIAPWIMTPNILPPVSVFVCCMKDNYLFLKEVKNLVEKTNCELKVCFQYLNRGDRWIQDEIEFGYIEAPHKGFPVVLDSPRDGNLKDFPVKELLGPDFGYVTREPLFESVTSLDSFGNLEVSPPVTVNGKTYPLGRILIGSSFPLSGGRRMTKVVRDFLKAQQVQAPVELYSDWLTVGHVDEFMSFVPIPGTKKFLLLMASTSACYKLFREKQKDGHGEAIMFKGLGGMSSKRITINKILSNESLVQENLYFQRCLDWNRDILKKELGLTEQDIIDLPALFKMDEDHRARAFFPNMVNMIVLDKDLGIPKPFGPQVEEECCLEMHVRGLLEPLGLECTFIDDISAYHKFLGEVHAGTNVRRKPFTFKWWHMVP
T3 sequence (Q9Y2J8 whole entry): as the sequence (Q9Y2J8 whole entry C647A) above, with A647C counted along it
Chain of Protein-arginine deiminase type-4 (Homo sapiens), Q9UM07 [C645A] (Q9UM07 whole entry C645A): as the sequence (Q9UM07 whole entry) above, with C645A counted along it

For `COC1=C(Br)C(=O)c2ncccc2C1=O`, the IC50 in [1] is 4400 nM; in series [3], 4550 nM; in series [5] it was 6320 nM; in series [6] it was 3300 nM. Besides, the result in [2] was Active. For the same compound, the outcome in [4] was Active.
For `NC1=CC(=O)c2ccc(-c3ccccn3)nc2C1=O`, the result in series [7], in series [8], in series [9], in [13], in series [14] and in series [19] was Active. The outcome in series [20] and in [21] was Active. For the same compound, the inhibition result in [10], in [12] and in [16] was “Active” throughout. Moreover, the Kinact in series [11] amounted to 0.07 min⁻¹; in series [18], 0.12 min⁻¹. For the same compound, the IC50 was 130 nM in [1], 950 nM in series [3], 320 nM in series [5] and 640 nM in series [6]. Besides, the EC50 came out at 400 nM in series [15] and 600 nM in [17]. Moreover, in series [2], the viability at 10 µM was ≤ 30%. In [4], the Activity entry is “<= 30%”. The values for the Ki in series [22] and in [23] were 20.1 µM and 8.08 µM, respectively.
As for `COC1=C(N)C(=O)c2nc(-c3nc(C(=O)O)c(C)c(-c4ccc(OC)c(OC)c4O)c3N)ccc2C1=O` [STREPTONIGRIN], the result in series [7], in series [8], in [9], in series [13], in series [14] and in [19] was Active. The result in series [20] and in series [21] was Active. Further, the inhibition result in series [10] and in series [16] was “Active” in each case. Further, the figures for the IC50 in series [1], in series [3] and in series [5] were 430 nM, 48300 nM and 26100 nM, respectively.
On to `NC1=C(Br)C(=O)c2cccnc2C1=O`, for which the viability at 10 µM in [2] was ≤ 30%. Besides, the Activity entry in series [4] is “<= 30%”.
Consider `NC1=CC(=O)c2ccc(-c3cccc(C(=O)O)n3)nc2C1=O`, for which the result in [7], in [8], in series [9], in series [13], in series [14] and in [19] was Active. The outcome in [20], in series [2] and in series [21] was Active. The inhibition result in series [10] and in series [16] was “Active” throughout. The IC50 in series [1] amounted to 710 nM; in series [3], 70 nM; in [5], 200 nM. Further, the outcome in series [24], in series [25], in [26] and in [27] was inactive. The EC50 was 58300 nM in series [15] and 61700 nM in series [17]. Also, the outcome in series [4] was Active.
In the case of `NC1=CC(=O)c2cccnc2C1=O`, the IC50 in [1] worked out at 170 nM; in [3] it was 960 nM; in series [5], 740 nM; in series [6], 1000 nM. Further, the values for the EC50 in [15] and in series [17] were 800 nM and 1100 nM, respectively. In series [2], the viability at 10 µM was ≤ 30%. The Activity entry in series [4] is given as “<= 30%”.

What is called IC50 is the concentration needed to halve the response being measured. As a reminder, the EC50 is the midpoint of the concentration-response curve. Broadly, the Ki is a measure of affinity in units of concentration, obtained from inhibition or displacement.
